Measured values from PMC3729426 (Chemistry (Weinheim an der Bergstrasse, Germany), 2012).
Ends that are not written are not given here. Lumi4(Tb) = Lumi4(Tb) terbium luminescent complex

Key:
[1] = system: MDCKII cells
[2] = system: MDCKII cells; type: cell-based, canine; conditions: summary of microscopic observations at higher concentrations
Procedure, shortened: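 MDCKII cells were incubated 30 min at 37 °C in DMEM with FBS, or serum-free, with Tb3+ complex–peptide conjugates at 5, 20 or 60 μM. In one condition, 5 μM conjugate was combined with 30 μM unconjugated Arg9. Live cells were imaged by time-gated luminescence microscopy (10 μs delay, λex 365 nm, λem 540 ± 10 nm) to score punctate versus diffuse cytoplasmic/nuclear distribution.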

| Substance | intracellular disulfide reduction observed microscopically [1] | fluorescein signal distribution immediately after washing ([1]; MDCKII cells, 17 (10 μM), serum-free medium, 10 min, 37 °C, continuous wave fluorescence) | fluorescein signal distribution 2 h post-wash ([1]; MDCKII cells, 17 (10 μM), serum-free medium, 10 min, imaged 2 h post-wash) | Tb3+-to-fluorescein LRET emission ratio (520 nm/540 nm), 2 h post-wash versus immediate ([1]; MDCKII cells, nuclear region, 17 (10 μM), 4 separate experiments) | mechanism of delivery mediated by the CPP [2] |
| --- | --- | --- | --- | --- | --- |
| 17: cysteine amide-linked heterodimer of Lumi4 and TEGTMP coupled via a disulfide bond to the peptide Cys-TAT(47–57)-Lys(FAM) [compound 17] | its disulfide bond is reduced in the cytoplasm and nucleus | primarily diffuse throughout the cytoplasm and nucleus | punctate staining pattern predominant | significantly reduced | non-endocytic, cytoplasmic delivery |
| 3: an N-terminal fusion of Lumi4(Tb) to Tat (49–57) ({Lumi4(Tb)}-RKKRRQRRR; UniProt P04608 49-57, looked up, fragment) [compound 3] |  |  |  |  | non-endocytic, cytoplasmic delivery |
